Only some compounds are listed: those with a hit (about 2.7% of all), similar ones and a draw of the others.
ABHD4 inh – ABHD4 inhibitors, primary screen, biochemical, fluorescence polarization, mouse. hit rate 0.54% among 370,000. purified mABHD4, FP-Rh probe fluorescence polarization. (Lyso)-N-acylphosphatidylethanolamine lipase (Mus musculus), Q8VD66. AID 720543, 2013. inhibition, % at 8.92 µM;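 active means inhibition exceeding the mean over every tested compound plus 3 SD, cut at about 30% in these data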;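 further: 0% = plate median of compound wells and 100% = S159A mutant with DMSO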
Target sequence (Q8VD66 whole entry, looked up): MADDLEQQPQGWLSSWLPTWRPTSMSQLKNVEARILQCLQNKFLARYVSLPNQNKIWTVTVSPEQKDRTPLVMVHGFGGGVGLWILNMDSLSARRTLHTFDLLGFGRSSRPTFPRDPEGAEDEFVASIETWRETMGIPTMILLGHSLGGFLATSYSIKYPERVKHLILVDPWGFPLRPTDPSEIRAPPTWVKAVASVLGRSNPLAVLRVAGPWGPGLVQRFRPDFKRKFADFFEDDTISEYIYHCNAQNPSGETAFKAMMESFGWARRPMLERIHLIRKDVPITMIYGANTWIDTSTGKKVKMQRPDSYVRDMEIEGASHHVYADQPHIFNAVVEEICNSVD
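Doses – 8.92 µM, single dose · Material – wild-type mouse ABHD4 protein · Replication – single well per compound (singlicate) · Measure – percent inhibition of probe binding, normalized to plate controls · Schedule – 45 min compound pre-incubation plus 60 min probe step, 25 °C · Detection – fluorescence polarization with parallel and perpendicular emission, 525/598 nm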
HTRA1 inh – HTRA1 serine protease inhibitors, primary screen, biochemical, fluorescence polarization, HTS; Q92743; recombinant HTRA1, FP-rhodamine activity-based probe; inhibition, % at 5.96 µM; hit rate 0.5% among 340,000; AID 504803, 2011; in the data active means inhibition above about 36%;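 further: 0% = enzyme with DMSO and 100% = wells lacking enzyme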
SIAE inh – human SIAE inhibitors, primary screen, biochemical, fluorescence polarization, FP-Rh probe, 1536-well HTS; Sialate O-acetylesterase (Homo sapiens), Q9HAT2; SIAE FP-Rh probe binding; inhibition, % at 9.66 µM; hit rate 0.69% among 370,000;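 active means inhibition above a cutoff: mean of compounds within the control limits plus 3 SD of those, cut at about 17% in these data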;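 further: 0% = plate median of compound wells and 100% = probe without SIAE protein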
TCR-CD3 inh – inhibitors of human TCR-CD3 interaction, primary screen, biochemical, fluorescence, TAMRA-labeled TCR probe; inhibition, % at 9.4 µM; hit rate 0.37% among 360,000; T-cell receptor (TCR); in the data active means inhibition above about 19%;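 further: recombinant mutant TCR 2C K166C tagged with TAMRA read by polarization; 0% = receptor in buffer alone and 100% = receptor with positive control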
PRMT1 FP inh – PRMT1 methyltransferase inhibitors, primary screen, biochemical, fluorescence polarization. recombinant PRMT1, activity-based probe fluorescence polarization. inhibition, % at 2.79 µM. Protein arginine N-methyltransferase 1 (Homo sapiens), Q99873. hit rate 1.3% among 370,000;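 active means inhibition above about 21% made by adding two undisclosed values, limit read from the data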
PRMT1 inh conf – PRMT1 methyltransferase inhibitors, confirmation, biochemical, fluorescence polarization, triplicate; recombinant His-PRMT1, activity-based probe fluorescence polarization; inhibition, % at 2.79 µM; shares compounds with PRMT1 FP inh; hit rate 42% among 3,300;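 active means mean inhibition across replicates above the hit cutoff derived for the earlier primary screen, cut at about 22% in these data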
Numbers without * were called inactive; / = no result shown; ! = not active in a repeat.

SMILES	ABHD4 inh	HTRA1 inh	SIAE inh	TCR-CD3 inh	PRMT1 FP inh	PRMT1 inh conf
CC(C)CNC(=O)c1c(N)n(Cc2ccco2)c2nc3ccccc3nc12	0	-27	-3	-8	40*	/
[Cl][Pt+2][Cl].[NH-]C1CCCCC1[NH-] (stereo not given)	-2	6	4	9	47*	8
COC(=O)C1CC(OC(C)=O)C(=O)[C@H]2C1(C)CC[C@H]1C(=O)OC(c3ccoc3)CC12C (stereo not given in full)	1	/	1	1	2	/
CCC(CO)NC(=O)C1C=C2c3cccc4[nH]cc(c34)CC2N(C)C1 (stereo not given)	19	16	7	7	15	/
COc1ccc(-n2c(SCCN(C)C)nc3ccccc3c2=O)cc1	5	3	3	-1	0	/
CCOC(=O)Cn1cc(C=C2C(=O)N(C)C(=O)N(C)C2=O)c2ccccc21	7	-4	-15	5	16	/
CC(C)(C)n1nnnc1C(c1ccccc1)N1CCC2(CC1)C(=O)NCN2c1ccccc1 (stereo not given)	2	/	-1	-1	-2	/
CNc1cc(Cl)c2nonc2c1[N+](=O)[O-]	2	0	4	-5	57*	25*
CN1C(=O)/C(=C\c2ccc(N3CCCCCC3)cc2)C(=O)NC1=S	-16	-9	-170	-25	4	/
CCc1ccc(NC2=NCCCS2)cc1	1	-4	-6	2	-1	/
N#Cc1c(/N=C/c2c(O)n(Cc3ccco3)c(=O)[nH]c2=O)sc2c1CCCC2	-14	0	4	8	26*	6
CC(C)OP(=O)(Oc1ccc(C(O)C(Cl)(Cl)Cl)cc1)OC(C)C (stereo not given)	-6	-2	7	-3	-5	/
C=CCN1C(=O)/C(=C/c2ccc3c(c2)CCCN3CCC)C(=O)NC1=S	-17	-13	-11	-30	26*	8
COc1ccc(C(O)P(=O)(Oc2ccccc2)Oc2ccccc2)cc1 (stereo not given)	25	-5	-8	2	-10	/
Cc1nn(CCC#N)c2c1P(=S)(N1CCCC1)OC(c1ccc(F)cc1)=N2 (stereo not given)	7	4	6	7	77*	44*
CN1C2CCC1C(C(=O)Oc1ccccc1)C(c1ccc(Cl)cc1)C2 (stereo not given)	-1	/	4	4	-2	/
CC(C)CCP(=O)(O)O	6	/	4	/	-1	/
CCOP(=O)(OCC)C(O)c1ccc2c(c1)OCO2 (stereo not given)	-12	5	-11	-13	6	/
Cc1cccc(N2C(=O)NC(=O)/C(=C\C=C\c3ccco3)C2=O)c1	-1	0	-14	-17	36*	1
C=CCn1c(O)c(C=Nc2ccc(OC)cc2C)c(=O)[nH]c1=O	1	0	0	-1	-1	/
C=CCOC(=O)C1C(C(=O)O)C2(Cl)C(Cl)=C(Cl)C1(Cl)C2(Cl)Cl (stereo not given)	-1	1	2	-1	64*	6
O=C(O)C1C(C(=O)O)C2(Cl)C(Cl)=C(Cl)C1(Cl)C2(Cl)Cl (stereo not given)	3	7	-2	-4	6	/
O=C1NC(=O)N(Cc2ccccc2)C(=O)/C1=C\C=C\c1ccco1	-35	-2	-20	-23	36*	1
CC(C)OC(=O)Cc1ccccc1	3	5	-5	0	-1	/
Cc1ccc(OCCn2cccc2/C=C2/C(=O)NC(=O)N(Cc3ccco3)C2=O)cc1	-8	8	-5	2	32*	12
SMILES	ABHD4 inh	HTRA1 inh	SIAE inh	TCR-CD3 inh	PRMT1 FP inh	PRMT1 inh conf
CCOC(=O)c1c(/N=C/c2c(O)n(-c3ccccc3F)c(=S)[nH]c2=O)sc2c1CCCC2	-11	-28	-44	-46	42*	15
Cc1ccc(/C=C2\C(=O)NC(=S)N(c3cccc(F)c3)C2=O)o1	14	15	3	-27	29*	57*
CC1C(C)N1CC(O)Cn1ccnc1[N+](=O)[O-] (stereo not given)	-3	8	6	0	-2	/
CN1C[C@H](CNC(=O)OCc2ccccc2)C[C@@H]2c3cccc4c3c(cn4C)C[C@H]21	9	6	6	2	39*	7
CCOC(=O)C1(c2ccccc2)CCN(CCC(C#N)(c2ccccc2)c2ccccc2)CC1	8	-29	-6	2	-1	/
O=C1NC(=O)C(CCc2ccncc2)(c2ccccc2)C(=O)N1	0	-6	0	2	0	/
O=[N+]([O-])c1ccccc1Cl	0	5	-3	5	-2	/
O=[N+]([O-])c1ccc(Nc2ccccc2)cc1	-1	-16	8	-1	-1	/
C/C(=N\Nc1ccccc1)c1c(O)[nH]c(=O)[nH]c1=O	5	6	1	-1	3	/
CC[C@@H](CO)NC(=O)[C@@H]1C=C2c3cccc4[nH]cc(c34)C[C@H]2N(C)C1	17	14	16	12	30*	19
CCN1C(=O)/C(=C/c2ccc3c(c2)CCN3CCCCl)C(=O)NC1=S	-11	18	-17	-33	11	/
COCCOC(=O)c1c(N)n(Cc2ccco2)c2nc3ccccc3nc12	5	8	-5	3	30*	11
COP(=S)(OC)SCn1nnc2ccccc2c1=O	0	7	3	-5	89*	74*
Cn1cccc1/C=C1\C(=O)NC(=O)N(Cc2ccco2)C1=O	11	11	4	13	31*	22*
CN1C(=O)C(=Cc2ccc(Sc3ccccc3)o2)C(=O)N(C)C1=S	-22	-7	-12	-41	36*	76*
Cc1cc(/C=C2\C(=O)NC(=O)N(Cc3ccccc3)C2=O)c(C)n1-c1ccc(Cl)c(C(=O)O)c1	7	12	-5	12	28*	12
O=C(Nc1ccccc1)N1CC2CC(C1)c1cccc(=O)n1C2 (stereo not given)	-3	7	4	4	-3	/
O=c1c2ccccc2nc(/C=C/c2ccc3c(c2)OCO3)n1-c1ccccc1	-8	-5	-1	-10	-2	/
O=C1NC(=O)C(=Cc2ccc3c(c2)OCO3)C(=O)N1	0	/	-2	-8	25*	1
C/C(=N\Nc1ccccc1)c1c(O)n(Cc2ccccc2)c(=O)[nH]c1=O	-7	-8	0	13	7	/
Cc1ccccc1-n1c(O)c(/C=N/NC(=O)c2ccccc2O)c(=O)[nH]c1=S	7	1	-31	-22	-1	/
CCn1c(O)c(C=Nc2cc(Cl)ccc2Cl)c(=O)n(CC)c1=O	0	4	5	7	22*	/
